According to ChEMBL document CHEMBL4665669, “Novel tertiary sulfonamide derivatives containing benzimidazole moiety as potent anti-gastric cancer agents: Design, synthesis and SAR studies” (Eur J Med Chem, 2019):

How the values were obtained:
PC-3 = assay: Anticancer activity against human PC-3 cells assessed as inhibition of cell proliferation after 48 hrs by MTT assay; assay type: functional, cell-based; details: PC-3, 48 h
Method in brief: (§1)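 MTT assay with 48 h compound exposure. MTT solution was then added and incubated 4 h at 37 °C, the supernatant discarded and formazan dissolved in DMSO, with absorbance read at 490 nm. IC50 values were calculated from three independent experiments, reported as mean SD.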

MCF7 = assay: Anticancer activity against human MCF7 cells assessed as inhibition of cell proliferation after 48 hrs by MTT assay; assay type: functional, cell-based; details: MCF7, 48 h; method in brief: as §1
MGC-803 = assay: Anticancer activity against human MGC-803 cells assessed as inhibition of cell proliferation after 48 hrs by MTT assay; assay type: functional, cell-based; details: MGC-803, 48 h; method in brief: as §1
[1] = Inhibition of HIF in human LN229 cells transfected with HRE-luc/LacZ by dual luciferase reporter gene assay; assay type: cell-based; details: LN-229
SGC-7901 = assay: Anticancer activity against human SGC-7901 cells assessed as inhibition of cell proliferation after 48 hrs by MTT assay; assay type: functional, cell-based; details: SGC-7901, 48 h; method in brief: as §1
HGC-27 = assay: Anticancer activity against human HGC-27 cells assessed as inhibition of cell proliferation after 48 hrs by MTT assay; assay type: functional, cell-based; details: HGC-27, 48 h; method in brief: as §1
GES1 = assay: Cytotoxicity against human GES1 cells assessed as inhibition of cell proliferation after 48 hrs by MTT assay; assay type: cell-based; details: GES1, 48 h
Method in brief: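 Normal gastric epithelial GES-1 cells were exposed to compound for 48 h. MTT was then added for 4 h at 37 °C. Formazan was dissolved in DMSO after the supernatant was removed, and absorbance was read at 490 nm. IC50 was computed from three independent experiments, given as mean SD.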

Carbonic anhydrase 9 = Carbonic anhydrase 9 (Homo sapiens, UniProt Q16790); assay: Inhibition of recombinant human CA9 preincubated for 15 mins by phenol red dye based stopped flow CO2 hydration assay

Compound | IC50 (PC-3) | IC50 (MCF7) | IC50 (MGC-803) | IC50 [1] | IC50 (SGC-7901) | IC50 (HGC-27) | IC50 (GES1) | IC50 (Carbonic anhydrase 9)
COc1cc(N(Cc2cccc(C)c2)S(=O)(=O)c2ccc(C)cc2)cc(OC)c1OC | 8.58 µM | 14.3 µM | 4.34 µM | – | – | – | – | –
COc1cc(N(Cc2nc3ccccc3[nH]2)S(=O)(=O)c2ccc(F)cc2)cc(OC)c1OC | 7.99 µM | 9.38 µM | 5.68 µM | – | – | – | – | –
COc1ccc(S(=O)(=O)N(Cc2ccc3c(c2)OC(C)(C)C=C3)c2ccccc2)cc1OC | – | – | – | 0.59 µM | – | – | – | –
COc1ccc(CN(c2cc(OC)c(OC)c(OC)c2)S(=O)(=O)c2ccc(C(C)(C)C)cc2)cc1 | 28.6 µM | 32.7 µM | 10.3 µM | – | – | – | – | –
O=c1[nH]cc(F)c(=O)[nH]1 [FLUOROURACIL] | 18.4 µM | 17.1 µM | – | – | 5.54 µM | 4.28 µM | 10.2 µM | –
COc1ccc(C(=O)N(Cc2nc3ccccc3[nH]2)c2cc(OC)c(OC)c(OC)c2)cc1OC | 34.9 µM | > 50 µM | 22.4 µM | – | – | – | – | –
COc1cc(N(Cc2csc3ccc(Cl)cc23)S(=O)(=O)c2ccc(C)cc2)cc(OC)c1OC | 15.2 µM | 8.95 µM | 3.45 µM | – | – | – | – | –
COc1cc(N(Cc2ccccc2)S(=O)(=O)c2ccc(C)cc2)cc(OC)c1OC | 7.81 µM | 10.2 µM | 3.57 µM | – | – | – | – | –
COc1ccc(CN(c2cc(OC)c(OC)c(OC)c2)S(=O)(=O)c2c(C)cc(C)cc2C)cc1 | 14.8 µM | 18.7 µM | 6.44 µM | – | – | – | – | –
COc1ccc(N(Cc2nc3ccccc3[nH]2)S(=O)(=O)c2ccc(C)cc2)cc1OC | > 50 µM | > 50 µM | > 50 µM | – | – | – | – | –
Cc1ccc(S(=O)(=O)N(Cc2nc3ccccc3[nH]2)c2ccc(F)cc2)cc1 | 45 µM | > 50 µM | 34.6 µM | – | – | – | – | –
Cc1ccc(N(CC(C)F)S(=O)(=O)c2ccc([N+](=O)[O-])cc2)cc1 (configuration not stated) | – | – | – | – | – | – | – | 0.0042 µM
COc1ccc(CN(c2cc(OC)c(OC)c(OC)c2)S(=O)(=O)c2ccc(OC)c(OC)c2)cc1 | 20.1 µM | 22.7 µM | 8.31 µM | – | – | – | – | –
Cc1ccc(N(Cc2nc3ccccc3[nH]2)S(=O)(=O)c2ccc(C)cc2)cc1 | 48.9 µM | > 50 µM | 41.2 µM | – | – | – | – | –
COc1cc(N(Cc2nc3ccccc3[nH]2)C(=O)c2ccccc2)cc(OC)c1OC | > 50 µM | > 50 µM | > 50 µM | – | – | – | – | –
COc1cc(N(Cc2nc3ccccc3[nH]2)C(=O)c2cccc(Cl)c2)cc(OC)c1OC | > 50 µM | 34.9 µM | > 50 µM | – | – | – | – | –
COc1cc(N(Cc2nc3ccccc3[nH]2)S(=O)(=O)c2ccc(Br)cc2)cc(OC)c1OC | 6.89 µM | 7.74 µM | 2.19 µM | – | – | – | – | –

Compound | IC50 (PC-3) | IC50 (MCF7) | IC50 (MGC-803) | IC50 [1] | IC50 (SGC-7901) | IC50 (HGC-27) | IC50 (GES1) | IC50 (Carbonic anhydrase 9)
COc1ccc(N(Cc2nc3ccccc3[nH]2)S(=O)(=O)c2ccc(C)cc2)cc1 | > 50 µM | > 50 µM | > 50 µM | – | – | – | – | –
COc1cc(N(Cc2nc3ccccc3[nH]2)C(=O)c2ccc(C(C)(C)C)cc2)cc(OC)c1OC | 46 µM | 48.8 µM | > 50 µM | – | – | – | – | –
COc1cc(N(Cc2nc3ccccc3[nH]2)C(=O)c2ccc(Br)cc2)cc(OC)c1OC | 19.9 µM | > 50 µM | 14.6 µM | – | – | – | – | –
COc1ccc(CN(c2cc(OC)c(OC)c(OC)c2)S(=O)(=O)c2ccc(C)cc2)cc1 | 8.22 µM | 10.1 µM | 4.34 µM | – | – | – | – | –
COc1cc(N(Cc2nc3ccccc3[nH]2)S(=O)(=O)c2ccccc2)cc(OC)c1OC | 25.5 µM | 27.3 µM | 12.4 µM | – | – | – | – | –
COc1cc(N(Cc2nc3ccccc3[nH]2)C(=O)c2ccc(C)cc2)cc(OC)c1OC | 42 µM | 49.2 µM | 30.5 µM | – | – | – | – | –
COc1cc(N(Cc2nc3ccccc3[nH]2)S(=O)(=O)c2ccccc2Cl)cc(OC)c1OC | 34.5 µM | 38.1 µM | 19.1 µM | – | – | – | – | –
COc1cc(N(Cc2nc3ccccc3[nH]2)C(=O)c2ccc(F)cc2)cc(OC)c1OC | 21.9 µM | 45.2 µM | 23.6 µM | – | – | – | – | –
COc1cc(N(Cc2nc3ccccc3[nH]2)S(=O)(=O)c2ccc(C(C)(C)C)cc2)cc(OC)c1OC | 29.8 µM | 33.6 µM | 24.1 µM | – | – | – | – | –
COc1ccc(S(=O)(=O)N(Cc2nc3ccccc3[nH]2)c2cc(OC)c(OC)c(OC)c2)cc1OC | 30.4 µM | 47.7 µM | 22.5 µM | – | – | – | – | –
Cc1ccc(S(=O)(=O)N(Cc2nc3ccccc3[nH]2)c2ccccc2)cc1 | > 50 µM | 49.7 µM | 45.2 µM | – | – | – | – | –
Cc1ccc(S(=O)(=O)N(Cc2nc3ccccc3[nH]2)c2ccc(Cl)cc2)cc1 | 42.2 µM | 38.3 µM | 24.8 µM | – | – | – | – | –
COc1cc(N(Cc2ccc(Cl)cc2)S(=O)(=O)c2ccc(C)cc2)cc(OC)c1OC | 14.6 µM | 18.6 µM | 1.72 µM | – | – | – | – | –
COc1cc(N(Cc2ccc(F)cc2)S(=O)(=O)c2ccc(C)cc2)cc(OC)c1OC | 20.7 µM | 19.2 µM | 3.75 µM | – | – | – | – | –
COc1ccc(CN(c2cc(OC)c(OC)c(OC)c2)S(=O)(=O)c2ccccc2)cc1 | > 50 µM | > 50 µM | > 50 µM | – | – | – | – | –
COc1cc(N(Cc2ccc(Br)cc2)S(=O)(=O)c2ccc(C)cc2)cc(OC)c1OC | 4.68 µM | 10.9 µM | 1.61 µM | – | – | – | – | –
